# Measured values published in ChEMBL document CHEMBL1154901, “Quassidines A-D, bis-beta-carboline alkaloids from the stems of Picrasma quassioides” (J Nat Prod, 2010).
# Columns and labels:
# [1] = test system: RAW264.7; assay: Antiinflammatory activity in mouse RAW264.7 cells assessed as inhibition of LPS-induced TNFalpha production by ELISA; type: functional, cell-based
# Outline: (§1)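 RAW 264.7 cells in RPMI 1640, seeded at 5 × 10^5 cells/mL and cultured 1 h. Compound in DMSO was co-added with LPS (final 1 µg/mL). After 6 h culture, supernatant TNF-α and IL-6 were quantified with mouse ELISA kits. LPS-only and DMSO-only (no LPS) wells served as references.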
# [2] = test system: RAW264.7; assay: Antiinflammatory activity in mouse RAW264.7 cells assessed as inhibition of LPS-induced IL-6 production by ELISA; type: functional, cell-based; outline: as §1
# [3] = test system: RAW264.7; assay: Antiinflammatory activity in mouse RAW264.7 assessed as inhibition LPS-induced nitric oxide production cells after 24 hrs; type: functional, cell-based; details: RAW264.7, 24 h
# Outline: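 RAW 264.7 cells in RPMI 1640 with 10% heat-inactivated FBS, seeded at 5 × 10^5 cells/mL and cultured 1 h. Compound in DMSO was added at various concentrations together with LPS (final 1 µg/mL), then incubated 24 h. Supernatant nitrite was measured with Griess reagent (1% sulfanilamide in 5% H3PO4 plus 0.1% naphthylethylene diamine) at 540 nm. Inhibitory rate versus LPS-only wells.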
# [4] = test system: RAW264.7; assay: Cytotoxicity against mouse RAW264.7 cells after 24 hrs by MTT assay; type: cell-based; details: raw264.7, 24 h
# Outline: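 RAW 264.7 macrophages seeded at 5 × 10^5 cells/mL in RPMI 1640 with 10% FBS. Compound in DMSO was added with LPS 1 µg/mL. Viability was read by MTT mitochondrial reduction colorimetric assay after 24 h exposure.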
SMILES,IC50 [1] [µM],IC50 [2] [µM],IC50 [3] [µM],Activity [4]
C[C@]12CCC(=O)C=C1CC[C@@H]1[C@@H]2[C@@H](O)C[C@@]2(C)[C@H]1CC[C@]2(O)C(=O)CO [HYDROCORTISONE],85.6,–,–,–
COc1cccc2c1[nH]c1c(CCC(OC)C(=O)c3nccc4c3[nH]c3ccccc34)ncc(OC)c12 (configuration not stated) [PICRASIDINE C],> 100,> 100,89.9,–
COc1cccc2c1[nH]c1c([C@@H]3CC[C@H]3c3ncc(OC)c4c3[nH]c3ccccc34)ncc(OC)c12 [QUASSIDINE A],88.4,> 100,89.4,–
COc1cccc2c1[nH]c1c(CCC(O)c3nccc4c3[nH]c3ccccc34)ncc(OC)c12 (configuration not stated) [QUASSIDINE B],–,–,–,Toxic
COc1cnc(CCC(O)c2nccc3c2[nH]c2ccccc23)c2[nH]c3ccccc3c12 (configuration not stated) [QUASSIDINE C],–,–,–,Toxic
COc1cccc2c1[nH]c1c(CCC(OC)c3nccc4c3[nH]c3ccccc34)ncc(OC)c12 (configuration not stated) [QUASSIDINE D],> 100,> 100,> 100,–
